Legend:
[1] = test system: wild-type M. smegmatis 70S ribosomes; experiment: Cell-free luciferase translation assay, wild-type ribosomes; assay type: biochemical; details: read-out: IC50, inhibition of luciferase synthesis; Mycobacterium smegmatis wild-type ribosomes; coupled transcription–translation, 37°C, 60 min
[2] = test system: cytosolic ribosomes in rabbit reticulocyte lysate; experiment: Rabbit reticulocyte translation assay; assay type: biochemical; details: read-out: IC50, inhibition of luciferase synthesis, luciferase mRNA, 30°C, 90 min
Summary of the method: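 Rabbit reticulocyte lysate supplied cytosolic ribosomes to translate firefly luciferase control mRNA (500 ng), with amino acids (100 μM each) and RNasin. Aminoglycosides were added as serial dilutions, then incubated at 30°C for 90 min. Luciferase substrate was added and luminescent activity read. IC50 and the 100% value came from best-fit nonlinear regression.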

[3] = test system: M. smegmatis mutants carrying human–bacterial hybrid ribosomes (Homo sapiens helix 44 decoding site); experiment: MIC broth microdilution, cells with human-bacterial hybrid ribosomes; assay type: cell-based, Mycobacterium smegmatis; details: for Relative resistance (ratio of mutant to wild-type MIC): human hybrids versus wild-type M. smegmatis; for MIC: M. smegmatis cells with Homo sapiens hybrid ribosomes, 37°C, 72 h
[4] = test system: M. smegmatis Leishmania hybrids (Leishmania/Trypanosoma decoding site); experiment: MIC broth microdilution, cells with Leishmania/Trypanosoma hybrid ribosomes; assay type: cell-based, Mycobacterium smegmatis; details: for Relative resistance (ratio of mutant to wild-type MIC): Leishmania hybrids versus wild-type M. smegmatis; for MIC: M. smegmatis cells with Leishmania/Trypanosoma hybrid ribosomes, 37°C, 72 h
[5] = test system: Mycobacterium smegmatis hybrids with a Blastocrithidia decoding region; experiment: MIC broth microdilution, cells with Blastocrithidia hybrid ribosomes; assay type: cell-based; details: M. smegmatis cells with Blastocrithidia hybrid ribosomes; 37°C, 72 h
[6] = test system: Mycobacterium smegmatis wild-type; experiment: MIC broth microdilution, wild-type strain; assay type: cell-based; details: 37°C, 72 h

Molecule: CN[C@@H]1[C@@H](O)[C@@H](O[C@@H]2[C@@H](O)[C@H](O[C@H]3O[C@H]([C@@H](C)O)[C@@H](O)[C@H](O)[C@H]3N)[C@@H](N)C[C@H]2N)OC[C@]1(C)O [Geneticin, geneticin (G418)]
- IC50 [1]: 30 nM
- IC50 [2]: 200 nM

Molecule: CNC(C)C1CCC(N)C(OC2C(N)CC(N)C(OC3OCC(C)(O)C(NC)C3O)C2O)O1 (stereo not shown) [Gentamicin, gentamicin]
- Relative resistance (ratio of mutant to wild-type MIC) [3]: ≥ 1024
- Relative resistance (ratio of mutant to wild-type MIC) [4]: ≥ 1024

Molecule: CCN[C@@H]1C[C@H](N)[C@@H](O[C@H]2OC(CN)=CC[C@H]2N)[C@H](O)[C@H]1O[C@H]1OC[C@](C)(O)[C@H](NC)[C@H]1O [Netilmicin, netilmicin]
- IC50 [1]: 50 nM
- Relative resistance (ratio of mutant to wild-type MIC) [3]: ≥ 1024
- IC50 [2]: 58000 nM
- Relative resistance (ratio of mutant to wild-type MIC) [4]: ≥ 1024

Molecule: NC[C@@H]1O[C@H](O[C@H]2[C@@H](O)[C@H](O[C@@H]3[C@@H](O)[C@H](N)C[C@H](N)[C@H]3O[C@H]3O[C@H](CO)[C@@H](O)[C@H](O)[C@H]3N)O[C@@H]2CO)[C@H](N)[C@@H](O)[C@@H]1O [Paromomycin, paromomycin]
- IC50 [1]: 30 nM
- Relative resistance (ratio of mutant to wild-type MIC) [3]: ≥ 1024
- IC50 [2]: 9200 nM

Molecule: NC[C@H]1O[C@H](O[C@H]2[C@H](O)[C@@H](O[C@H]3O[C@H](CO)[C@@H](O)[C@H](N)[C@H]3O)[C@H](N)C[C@@H]2N)[C@H](N)C[C@@H]1O [Tobramycin, tobramycin]
- IC50 [1]: 20 nM
- Relative resistance (ratio of mutant to wild-type MIC) [3]: ≥ 1024
- IC50 [2]: 38000 nM
- Relative resistance (ratio of mutant to wild-type MIC) [4]: ≥ 1024

Molecule: kanamycin A
- IC50 [1]: 50 nM
- MIC [3]: >1024 µg/mL
- Relative resistance (ratio of mutant to wild-type MIC) [3]: ≥ 1024
- MIC [5]: 1 µg/mL
- MIC [6]: 1 µg/mL
- IC50 [2]: 67000 nM
- Relative resistance (ratio of mutant to wild-type MIC) [4]: ≥ 1024
- MIC [4]: >1024 µg/mL

Molecule: neomycin
- IC50 [1]: 40 nM
- MIC [3]: >1024 µg/mL
- Relative resistance (ratio of mutant to wild-type MIC) [3]: ≥ 1024
- MIC [5]: 1 µg/mL
- MIC [6]: 0.5 µg/mL
- IC50 [2]: 18000 nM
- Relative resistance (ratio of mutant to wild-type MIC) [4]: ≥ 1024
- MIC [4]: >1024 µg/mL

— PMC2094070 (Nucleic Acids Research, 2007)
